{
  "source": "paper PMC12217772",
  "about": "(Nature Communications, 2025)",
  "key": {"CP-AMPARs": {"biological_target": "CP-AMPARs (Rattus norvegicus, UniProt P19491)", "assay": "Whole-cell recordings, other NMDAR channel blockers on CP-AMPARs", "type": "cell-based", "details": "for Inhibitory effect on CP-AMPARs at hundreds of micromolar concentrations: hundreds of micromolar (10 and 100 µM shown in Fig. S1), 10 mM glutamate"}, "[1]": {"biological_target": "GluA2(Q) subunit of GluA2-γ2EM (rat) (UniProt P19491)", "assay": "cryo-EM structure"}, "GluA2(Q)": {"biological_target": "GluA2(Q) (Rattus norvegicus, UniProt P19491)", "assay": "Whole-cell patch-clamp, glutamate-induced currents, GluA2", "type": "cell-based", "details": "500 µM memantine, 10 mM glutamate, no auxiliary subunit, no CTZ", "in_short": "(§1)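 HEK-293T cells were transfected with GluA2(Q), GluA2(Q)/γ2 or GluA2(Q)/γ8 plus GFP, replated in NBQX medium, and recorded 24–48 h later. Whole-cell clamp at −60 mV, room temperature; CsF/CsCl/EGTA internal and NaCl/KCl/CaCl2/HEPES external, both pH 7.4. […] IC50 came from a Hill fit of steady-state inhibition; ≥3 recordings from ≥3 days.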"}, "GluA2(Q)/γ2": {"biological_target": "GluA2(Q)/γ2 (UniProt P19491+Q9Y698, E306D/I257V/N307S/S313A)", "assay": "Whole-cell patch-clamp, glutamate-induced currents, GluA2", "type": "cell-based, rat", "details": "10 mM glutamate", "in_short": "as §1"}, "GluA2(Q)/γ8": {"biological_target": "GluA2(Q)/γ8 (UniProt P19491+Q8WXS5)", "assay": "Whole-cell patch-clamp, glutamate-induced currents, GluA2", "type": "cell-based, rat", "details": "500 µM memantine, 10 mM glutamate", "in_short": "as §1"}, "[2]": {"biological_target": "GluA2(Q) in the presence of CTZ (Rattus norvegicus, UniProt P19491)", "assay": "Whole-cell patch-clamp, GluA2", "type": "cell-based", "details": "500 µM memantine, 100 μM CTZ, 10 mM glutamate"}, "GluA2(R)/γ2": {"biological_target": "GluA2(R)/γ2 (Rattus norvegicus, UniProt P19491, Q607R)", "assay": "Whole-cell patch-clamp, glutamate-induced currents, CI-AMPAR GluA2", "type": "cell-based", "details": "10 mM glutamate"}, "GluA1/γ2": {"biological_target": "GluA1/γ2 (Homo sapiens, UniProt P42261)", "sequence (P42261 19-906, species assumed)": "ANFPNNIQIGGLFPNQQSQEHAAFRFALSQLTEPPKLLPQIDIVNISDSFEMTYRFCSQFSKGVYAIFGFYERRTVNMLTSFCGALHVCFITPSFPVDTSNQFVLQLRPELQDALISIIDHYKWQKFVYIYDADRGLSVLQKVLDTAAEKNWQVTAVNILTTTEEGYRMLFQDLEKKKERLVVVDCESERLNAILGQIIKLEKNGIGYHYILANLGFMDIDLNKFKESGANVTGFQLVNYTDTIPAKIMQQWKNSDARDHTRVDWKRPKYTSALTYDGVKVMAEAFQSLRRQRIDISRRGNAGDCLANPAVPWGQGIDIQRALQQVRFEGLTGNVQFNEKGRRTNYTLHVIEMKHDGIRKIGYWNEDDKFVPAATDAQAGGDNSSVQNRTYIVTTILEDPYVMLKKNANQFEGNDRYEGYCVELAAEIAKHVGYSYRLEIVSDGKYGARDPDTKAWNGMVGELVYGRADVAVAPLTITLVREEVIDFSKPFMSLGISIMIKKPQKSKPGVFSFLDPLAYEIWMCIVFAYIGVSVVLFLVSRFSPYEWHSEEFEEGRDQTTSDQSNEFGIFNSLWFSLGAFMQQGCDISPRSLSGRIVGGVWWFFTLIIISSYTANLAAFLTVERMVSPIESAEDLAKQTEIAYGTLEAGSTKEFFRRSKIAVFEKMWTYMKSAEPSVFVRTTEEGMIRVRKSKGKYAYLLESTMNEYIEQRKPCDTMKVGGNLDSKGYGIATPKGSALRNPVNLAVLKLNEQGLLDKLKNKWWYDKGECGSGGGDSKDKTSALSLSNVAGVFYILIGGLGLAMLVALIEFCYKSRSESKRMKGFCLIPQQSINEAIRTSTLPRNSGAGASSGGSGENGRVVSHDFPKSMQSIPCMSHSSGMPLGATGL", "sequence (Q9Y698 whole entry partner, species assumed)": "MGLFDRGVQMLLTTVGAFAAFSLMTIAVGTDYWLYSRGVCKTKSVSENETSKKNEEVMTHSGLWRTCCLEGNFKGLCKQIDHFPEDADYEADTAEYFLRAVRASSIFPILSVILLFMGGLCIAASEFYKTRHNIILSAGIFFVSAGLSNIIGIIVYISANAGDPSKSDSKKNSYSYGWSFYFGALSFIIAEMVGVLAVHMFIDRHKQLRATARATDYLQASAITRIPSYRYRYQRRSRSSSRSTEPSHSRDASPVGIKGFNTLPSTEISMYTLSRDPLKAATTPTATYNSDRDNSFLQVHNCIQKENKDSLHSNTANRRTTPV", "assay": "Whole-cell patch-clamp, glutamate-induced currents, GluA1/γ2", "type": "cell-based", "in_short": "(§2)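 HEK-293T cells at 40–50% confluency were lipofectamine-transfected with GluA1, or GluA1 plus GluA2(R), co-transfected with γ2 or γ8 and GFP. Cells were replated after 4–6 h in NBQX-containing medium and recorded 24–48 h post-transfection. […] IC50 came from a Hill fit of steady-state current inhibition versus concentration; ≥3 recordings over ≥3 days.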"}, "GluA1/γ8": {"biological_target": "GluA1/γ8 (Homo sapiens, UniProt P42261)", "sequence (P42261 19-906, species assumed)": "as the sequence (P42261 19-906, species assumed) above", "sequence (Q8WXS5 whole entry partner, species assumed)": "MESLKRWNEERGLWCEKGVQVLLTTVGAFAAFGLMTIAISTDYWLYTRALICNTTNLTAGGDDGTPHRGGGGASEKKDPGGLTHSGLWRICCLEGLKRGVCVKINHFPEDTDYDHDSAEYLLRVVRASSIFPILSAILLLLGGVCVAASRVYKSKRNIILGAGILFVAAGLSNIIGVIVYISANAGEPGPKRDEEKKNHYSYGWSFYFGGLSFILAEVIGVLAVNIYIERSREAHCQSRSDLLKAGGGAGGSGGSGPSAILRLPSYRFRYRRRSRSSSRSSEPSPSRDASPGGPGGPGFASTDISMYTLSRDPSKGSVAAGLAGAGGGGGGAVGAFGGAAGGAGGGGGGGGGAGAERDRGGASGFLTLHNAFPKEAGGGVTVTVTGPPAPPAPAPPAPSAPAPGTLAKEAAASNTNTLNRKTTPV", "assay": "Whole-cell patch-clamp, glutamate-induced currents, GluA1/γ8", "type": "cell-based", "in_short": "as §2"}, "GluA1-GluA2(R)/γ2": {"biological_target": "GluA1-GluA2(R)/γ2 (UniProt P19491+P42261, Q607R)", "assay": "Whole-cell patch-clamp, co-expression of GluA1 and GluA2", "type": "cell-based", "in_short": "as §2"}},
  "note": "Several values for one entry are separate records, joined by “and”; a condition that tells them apart may be missing. Identical values can stand only once.",
  "data": [
    {"compound": "C[C@]12N[C@H](Cc3ccccc31)c1ccccc12", "note": "[MK801]", "values": [
      {"measurement": "Inhibition of CP-AMPARs in the concentration range where they inhibit NMDARs", "setting": "CP-AMPARs", "result": "do not show significant inhibition"},
      {"measurement": "Inhibitory effect on CP-AMPARs at hundreds of micromolar concentrations", "setting": "CP-AMPARs", "result": "minimal inhibitory effect"}
    ]},
    {"compound": "GluA2(Q) subunit of GluA2-γ2EM (from UniProt P19491-2 22-883) (receptor)", "values": [
      {"measurement": "stoichiometry N", "setting": "[1]", "result": 4}
    ]},
    {"compound": "CC12CC3CC(C)(C1)CC(N)(C3)C2", "note": "[memantine, Memantine]", "values": [
      {"measurement": "Inhibition of whole-cell currents of GluA2(Q) in isolation", "setting": "GluA2(Q)", "result": "did not show any significant inhibition"},
      {"measurement": "Effect on peak and steady-state currents of GluA2(Q)/γ2", "setting": "GluA2(Q)/γ2; 500 µM memantine", "result": "inhibited"},
      {"measurement": "IC50", "setting": "GluA2(Q)/γ2; IC50 for memantine inhibition of GluA2(Q)/γ2, HEK-293 cells, steady-state current, −60 mV", "result": "49.3 µM and 49 µM"},
      {"measurement": "Effect on peak and steady-state currents of GluA2(Q)/γ8", "setting": "GluA2(Q)/γ8", "result": "inhibited"},
      {"measurement": "Effect on steady-state currents of GluA2(Q) with CTZ", "setting": "[2]", "result": "showed inhibition of the steady-state currents"},
      {"measurement": "Inhibitory effect on GluA2(R)/γ2 at 500 µM", "setting": "GluA2(R)/γ2; 500 µM memantine", "result": "only a minor inhibitory effect"},
      {"measurement": "Inhibition of GluA2(R)/γ2 currents at saturating concentrations", "setting": "GluA2(R)/γ2; saturating concentrations of memantine", "result": "only partial inhibition"},
      {"measurement": "IC50", "setting": "GluA1/γ2", "result": "15 ± 2", "unit": "µM"},
      {"measurement": "IC50", "setting": "GluA1/γ8", "result": "10 ± 2", "unit": "µM"},
      {"measurement": "IC50", "setting": "GluA1-GluA2(R)/γ2", "result": "697 ± 149", "unit": "µM"}
    ]},
    {"compound": "CNC1(c2ccccc2Cl)CCCCC1=O", "note": "(stereo not drawn) [ketamine]", "values": [
      {"measurement": "Inhibition of CP-AMPARs in the concentration range where they inhibit NMDARs", "setting": "CP-AMPARs", "result": "do not show significant inhibition"},
      {"measurement": "Inhibitory effect on CP-AMPARs at hundreds of micromolar concentrations", "setting": "CP-AMPARs", "result": "minimal inhibitory effect"}
    ]}
  ]
}
